# Data: ChEMBL document CHEMBL1629548, “In vitro activities of tigecycline against clinical isolates of Aeromonas, Vibrio, and Salmonella species in Taiwan” (2008)
# Legend:
# Aeromonas hydrophila [1] = experiment: Antimicrobial activity against Aeromonas hydrophila assessed as susceptible isolate by FDA method; type: functional
# Method in brief: (§1)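 Susceptibility categories assigned from tigecycline broth microdilution MICs (CLSI method, 0.03–128 μg/ml) using US FDA or EUCAST breakpoints, as named in each line.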
# Aeromonas hydrophila [2] = experiment: Antimicrobial activity against Aeromonas hydrophila assessed as susceptible isolate by EUCAST method; type: functional; method in brief: as §1
# Aeromonas hydrophila [3] = experiment: Antimicrobial activity against Aeromonas hydrophila assessed as intermediate isolate by FDA method; type: functional
# Method in brief: (§2)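 Tigecycline MICs for clinical isolates (Taiwan) were determined by broth microdilution over 0.03 to 128 μg/ml. A control strain was included, and its MICs had to fall within the recommended range. Susceptible, intermediate and resistant categories were assigned from the MICs using US FDA and EUCAST breakpoints.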
# Aeromonas hydrophila [4] = experiment: Antimicrobial activity against Aeromonas hydrophila assessed as intermediate isolate by EUCAST method; type: functional; method in brief: as §1
# Aeromonas caviae [5] = experiment: Antimicrobial activity against Aeromonas caviae assessed as susceptible isolate by FDA method; type: functional; method in brief: as §2
# Aeromonas caviae [6] = experiment: Antimicrobial activity against Aeromonas caviae assessed as susceptible isolate by EUCAST method; type: functional; method in brief: as §1
# Aeromonas caviae [7] = experiment: Antimicrobial activity against Aeromonas caviae assessed as intermediate isolate by FDA method; type: functional; method in brief: as §1
# Aeromonas caviae [8] = experiment: Antimicrobial activity against Aeromonas caviae assessed as intermediate isolate by EUCAST method; type: functional; method in brief: as §2
# Aeromonas caviae [9] = experiment: Antimicrobial activity against Aeromonas caviae assessed as resistant isolate by FDA method; type: functional; method in brief: as §2
# Aeromonas sobria [10] = experiment: Antimicrobial activity against Aeromonas sobria assessed as susceptible isolate by FDA method; type: functional; method in brief: as §1
# Aeromonas sobria [11] = experiment: Antimicrobial activity against Aeromonas sobria assessed as susceptible isolate by EUCAST method; type: functional; method in brief: as §1
# Aeromonas sobria [12] = experiment: Antimicrobial activity against Aeromonas sobria assessed as intermediate isolate by FDA method; type: functional; method in brief: as §2
# Aeromonas sobria [13] = experiment: Antimicrobial activity against Aeromonas sobria assessed as intermediate isolate by EUCAST method; type: functional; method in brief: as §1
# [14] = Antimicrobial activity against Salmonella serotype Choleraesuis assessed as susceptible isolate by FDA method; type: functional, Salmonella enterica subsp. enterica serovar Choleraesuis; method in brief: as §2
# [15] = Antimicrobial activity against Salmonella serotype Choleraesuis assessed as intermediate isolate by FDA method; type: functional, Salmonella enterica subsp. enterica serovar Choleraesuis; method in brief: as §2
# [16] = Antimicrobial activity against Salmonella serotype Choleraesuis assessed as intermediate isolate by EUCAST method; type: functional, Salmonella enterica subsp. enterica serovar Choleraesuis; method in brief: as §2
# [17] = Antimicrobial activity against Salmonella serotype Choleraesuis assessed as resistant isolate by FDA method; type: functional, Salmonella enterica subsp. enterica serovar Choleraesuis; method in brief: as §2
# [18] = Antimicrobial activity against Salmonella serotype Choleraesuis assessed as resistant isolate by EUCAST method; type: functional, Salmonella enterica subsp. enterica serovar Choleraesuis; method in brief: as §2
# Salmonella typhimurium [19] = experiment: Antimicrobial activity against Salmonella serotype Typhimurium assessed as susceptible isolate by FDA method; type: functional, Salmonella enterica subsp. enterica serovar Typhimurium; method in brief: as §1
# Salmonella typhimurium [20] = experiment: Antimicrobial activity against Salmonella serotype Typhimurium assessed as susceptible isolate by EUCAST method; type: functional, Salmonella enterica subsp. enterica serovar Typhimurium; method in brief: as §1
# Salmonella typhimurium [21] = experiment: Antimicrobial activity against Salmonella serotype Typhimurium assessed as intermediate isolate by FDA method; type: functional, Salmonella enterica subsp. enterica serovar Typhimurium; method in brief: as §1
# Salmonella typhimurium [22] = experiment: Antimicrobial activity against Salmonella serotype Typhimurium assessed as intermediate isolate by EUCAST method; type: functional, Salmonella enterica subsp. enterica serovar Typhimurium; method in brief: as §1
# Salmonella [23] = experiment: Antimicrobial activity against Salmonella serogroup O7 assessed as susceptible isolate by FDA method; type: functional; method in brief: as §1
# Salmonella [24] = experiment: Antimicrobial activity against Salmonella serogroup O7 assessed as susceptible isolate by EUCAST method; type: functional; method in brief: as §1
# Salmonella [25] = experiment: Antimicrobial activity against Salmonella serogroup O7 assessed as intermediate isolate by FDA method; type: functional; method in brief: as §1
# Salmonella [26] = experiment: Antimicrobial activity against Salmonella serogroup O7 assessed as intermediate isolate by EUCAST method; type: functional; method in brief: as §1
# Salmonella [27] = experiment: Antimicrobial activity against Salmonella serogroup O8 assessed as susceptible isolate by FDA method; type: functional; method in brief: as §1
# Salmonella [28] = experiment: Antimicrobial activity against Salmonella serogroup O8 assessed as susceptible isolate by EUCAST method; type: functional; method in brief: as §1
# Salmonella [29] = experiment: Antimicrobial activity against Salmonella serogroup O8 assessed as intermediate isolate by FDA method; type: functional; method in brief: as §1
# Salmonella [30] = experiment: Antimicrobial activity against Salmonella serogroup O8 assessed as intermediate isolate by EUCAST method; type: functional; method in brief: as §1
# Salmonella [31] = experiment: Antimicrobial activity against Salmonella serogroup O9 assessed as susceptible isolate by FDA method; type: functional; method in brief: as §1
# Salmonella [32] = experiment: Antimicrobial activity against Salmonella serogroup O9 assessed as susceptible isolate by EUCAST method; type: functional; method in brief: as §1
# Salmonella [33] = experiment: Antimicrobial activity against Salmonella serogroup O9 assessed as intermediate isolate by FDA method; type: functional; method in brief: as §1
# Salmonella [34] = experiment: Antimicrobial activity against Salmonella serogroup O9 assessed as intermediate isolate by EUCAST method; type: functional; method in brief: as §2
# Vibrio vulnificus [35] = experiment: Antimicrobial activity against Vibrio vulnificus assessed as susceptible isolate by FDA method; type: functional; method in brief: as §1
# Vibrio vulnificus [36] = experiment: Antimicrobial activity against Vibrio vulnificus assessed as susceptible isolate by EUCAST method; type: functional; method in brief: as §1
# Vibrio vulnificus [37] = experiment: Antimicrobial activity against Vibrio vulnificus assessed as intermediate isolate by FDA method; type: functional; method in brief: as §1
# Vibrio vulnificus [38] = experiment: Antimicrobial activity against Vibrio vulnificus assessed as intermediate isolate by EUCAST method; type: functional; method in brief: as §2
# Vibrio parahaemolyticus [39] = experiment: Antimicrobial activity against Vibrio parahaemolyticus assessed as susceptible isolate by FDA method; type: functional; method in brief: as §1
# Vibrio parahaemolyticus [40] = experiment: Antimicrobial activity against Vibrio parahaemolyticus assessed as susceptible isolate by EUCAST method; type: functional; method in brief: as §1
# Vibrio parahaemolyticus [41] = experiment: Antimicrobial activity against Vibrio parahaemolyticus assessed as intermediate isolate by FDA method; type: functional; method in brief: as §2
# Vibrio parahaemolyticus [42] = experiment: Antimicrobial activity against Vibrio parahaemolyticus assessed as intermediate isolate by EUCAST method; type: functional; method in brief: as §1
# Vibrio cholerae [43] = experiment: Antimicrobial activity against Vibrio cholerae non-O1 assessed as susceptible isolate by FDA method; type: functional; method in brief: as §2
# Vibrio cholerae [44] = experiment: Antimicrobial activity against Vibrio cholerae non-O1 assessed as susceptible isolate by EUCAST method; type: functional; method in brief: as §2
# Vibrio cholerae [45] = experiment: Antimicrobial activity against Vibrio cholerae non-O1 assessed as intermediate isolate by FDA method; type: functional; method in brief: as §2
# Vibrio cholerae [46] = experiment: Antimicrobial activity against Vibrio cholerae non-O1 assessed as intermediate isolate by EUCAST method; type: functional; method in brief: as §2
# Vibrio cholerae [47] = experiment: Antimicrobial activity against Vibrio cholerae non-O1 assessed as resistant isolate by FDA method; type: functional; method in brief: as §2
# Vibrio cholerae [48] = experiment: Antimicrobial activity against Vibrio cholerae non-O1 assessed as resistant isolate by EUCAST method; type: functional; method in brief: as §2
smiles,measurement,setting,value
CN(C)c1cc(NC(=O)CNC(C)(C)C)c(O)c2c1C[C@H]1C[C@H]3[C@H](N(C)C)C(O)=C(C(N)=O)C(=O)[C@@]3(O)C(O)=C1C2=O [TIGECYCLINE],Activity,Aeromonas hydrophila [1],100%
same,Activity,Aeromonas hydrophila [2],98.8%
same,Activity,Aeromonas hydrophila [3],0%
same,Activity,Aeromonas hydrophila [4],1.2%
same,Activity,Aeromonas caviae [5],98.4%
same,Activity,Aeromonas caviae [6],96.8%
same,Activity,Aeromonas caviae [7],1.6%
same,Activity,Aeromonas caviae [8],1.6%
same,Activity,Aeromonas caviae [9],0%
same,Activity,Aeromonas sobria [10],100%
same,Activity,Aeromonas sobria [11],100%
same,Activity,Aeromonas sobria [12],0%
same,Activity,Aeromonas sobria [13],0%
same,Activity,[14],100%
same,Activity,[15],0%
same,Activity,[16],1.6%
same,Activity,[17],0%
same,Activity,[18],0%
same,Activity,Salmonella typhimurium [19],100%
same,Activity,Salmonella typhimurium [20],98.4%
same,Activity,Salmonella typhimurium [21],0%
same,Activity,Salmonella typhimurium [22],1.6%
same,Activity,Salmonella [23],100%
same,Activity,Salmonella [24],100%
same,Activity,Salmonella [25],0%
same,Activity,Salmonella [26],0%
same,Activity,Salmonella [27],100%
same,Activity,Salmonella [28],100%
same,Activity,Salmonella [29],0%
same,Activity,Salmonella [30],0%
same,Activity,Salmonella [31],100%
same,Activity,Salmonella [32],100%
same,Activity,Salmonella [33],0%
same,Activity,Salmonella [34],0%
same,Activity,Vibrio vulnificus [35],100%
same,Activity,Vibrio vulnificus [36],100%
same,Activity,Vibrio vulnificus [37],0%
same,Activity,Vibrio vulnificus [38],0%
same,Activity,Vibrio parahaemolyticus [39],100%
same,Activity,Vibrio parahaemolyticus [40],100%
same,Activity,Vibrio parahaemolyticus [41],0%
same,Activity,Vibrio parahaemolyticus [42],0%
same,Activity,Vibrio cholerae [43],100%
same,Activity,Vibrio cholerae [44],100%
same,Activity,Vibrio cholerae [45],0%
same,Activity,Vibrio cholerae [46],0%
same,Activity,Vibrio cholerae [47],0%
same,Activity,Vibrio cholerae [48],0%
